Assay outcomes as filed in PubChem.
Most compounds without a hit are left out; they make up all but 5.2% or so of the library.
EBNA-1 inhibitor = blocks EBNA-1 binding to DNA | inhibition, % at 14.8 µM | hit rate 0.34% among 300,000 | EBNA-1 DNA binding, fluorescence polarization; in the data active means inhibition above about 28%
ALR inh = human ALR oxidase inhibition via reduced H2O2 | P55789 | purified ALR, DTT oxidation, H2O2 HRP-luminol luminescence | inhibition, % (no concentration beside the values) | hit rate 3.8% among 290,000 | AID 485317;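 active means mean replicate inhibition above about 79%, with every replicate also reaching it, limit read from the data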
Target sequence (P55789 whole entry, looked up): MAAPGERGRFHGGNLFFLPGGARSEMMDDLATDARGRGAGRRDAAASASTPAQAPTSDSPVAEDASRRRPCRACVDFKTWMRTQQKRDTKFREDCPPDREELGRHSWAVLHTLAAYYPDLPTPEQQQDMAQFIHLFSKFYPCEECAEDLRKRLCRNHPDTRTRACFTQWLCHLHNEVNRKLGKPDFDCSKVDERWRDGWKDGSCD
core dimer inh = HCV core protein dimerization inhibition; inhibition, % at 5 µM; AID 1899; hit rate 0.33% among 300,000; TR-FRET GST/Flag-core106 dimerization, 1536-well;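 active means inhibition above the mean of all tested compounds plus 3 SD, set per screening campaign, cut at about 45% in these data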
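Test system: GST/Flag-tagged HCV core106 proteins; Medium: KF-containing HEPES buffer, pH 7.45, DTT, CHAPS, BSA; Times: compound-protein-antibody incubation 4 h at 22.5 °C; Detection: TR-FRET 671 and 617 nm emission; Benchmarks: wells lacking GST-core106 and wells with excess unlabelled core106.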
M18AAP inhibitor = blocks P. falciparum M18 aspartyl aminopeptidase | hit rate 1.2% among 290,000 | inhibition, % at 7.35 µM | recombinant PfM18AAP, H-Glu-NHMec fluorogenic cleavage;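 active means inhibition above the campaign mean inhibition over all tested compounds plus 3 SD, cut at about 28% in these data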
NS3 helicase inh = HCV NS3 helicase inhibition; NS3 helicase DNA unwinding, Cy5 molecular beacon fluorescence; inhibition, % at 10.9 µM; hit rate 0.56% among 290,000;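 active means inhibition above the mean of all tested compounds plus 3 SD, set per campaign, cut at about 35% in these data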
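assay system = NS3 helicase fragment of HCV | buffer or medium = MOPS pH 6.5, MgCl2, DTT, Tween20, BSA | timing = 60 min unwinding reaction at 25 °C after ATP addition | signal = Cy5 beacon fluorescence read at start and 1 h | read-out basis = % inhibition of unwinding | control set = low DMSO, high thioflavine S at 110 µM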
ZTA counter = counter-screen for EBNA-1 inhibitors: inhibitors of Epstein-Barr virus ZTA; ZTA-DNA binding, fluorescence polarization; inhibition, % at 11 µM; hit rate 0.15% among 320,000; AID 2234; in the data active means inhibition above about 33%
Target sequence (P03206 whole entry, looked up): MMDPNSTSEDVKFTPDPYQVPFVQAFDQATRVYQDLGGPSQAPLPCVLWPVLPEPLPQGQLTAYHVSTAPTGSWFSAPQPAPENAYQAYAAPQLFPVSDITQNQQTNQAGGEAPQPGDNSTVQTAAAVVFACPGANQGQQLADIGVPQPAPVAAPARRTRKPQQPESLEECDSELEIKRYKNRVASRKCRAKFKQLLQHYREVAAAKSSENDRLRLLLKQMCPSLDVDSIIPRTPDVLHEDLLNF
NS3 helicase cf = HCV NS3 helicase inhibition, confirmation assay; hit rate 31% among 1,600; shares compounds with NS3 helicase inh; NS3 helicase DNA unwinding, Cy5 molecular beacon fluorescence; AID 1943; inhibition, % at 10.9 µM;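 active means inhibition above the mean of all tested compounds plus 3 SD, cutoff set per campaign, cut at about 36% in these data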
DNA FID counter = displaces DNA intercalator in HCV helicase counter-screen; hit rate 4% among 1,600; DNA fluorescent intercalator displacement, fluorescence; inhibition, % at 7.9 µM; AID 1945; shares compounds with NS3 helicase inh; in the data active means inhibition above about 37%;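 further: higher means more displacement of ethidium bromide from the DNA hairpin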
Hits are given with their value.

`Cc1ccccc1-n1c(SCC(=O)NCc2cccs2)nc2ccccc2c1=O` gave EBNA-1 inhibitor inactive, ALR inh inactive, core dimer inh inactive, M18AAP inhibitor inactive, NS3 helicase inh inactive and ZTA counter inactive.
For Fc1ccc(N2CCN(Cc3cn[nH]c3-c3ccccc3)CC2)cc1 the results were EBNA-1 inhibitor inactive, ALR inh inactive, core dimer inh inactive, M18AAP inhibitor inactive, NS3 helicase inh inactive and ZTA counter inactive.
Screening CCn1c(CN2CCOCC2)nnc1SCC(=O)Nc1cccc(C)c1 returned EBNA-1 inhibitor inactive, ALR inh inactive, core dimer inh inactive, M18AAP inhibitor inactive, NS3 helicase inh inactive and ZTA counter inactive.
`COC(=O)c1c(-c2ccco2)csc1NC(=O)C1CC=CCC1C(=O)O` (centres undefined) gave EBNA-1 inhibitor inactive, ALR inh inactive, core dimer inh inactive, M18AAP inhibitor inactive, NS3 helicase inh 36, ZTA counter inactive, NS3 helicase cf inactive and DNA FID counter inactive.
For CC(NS(C)(=O)=O)C(c1cccs1)N1CCN(c2ccccc2F)CC1 (centres undefined) the results were EBNA-1 inhibitor inactive, core dimer inh inactive, M18AAP inhibitor inactive, NS3 helicase inh inactive and ZTA counter inactive.
For CCC(c1c(C)n(C)n(-c2ccccc2)c1=O)c1c(C)n(C)n(-c2ccccc2)c1=O the results were EBNA-1 inhibitor inactive, ALR inh inactive, core dimer inh inactive, M18AAP inhibitor inactive, NS3 helicase inh 39, ZTA counter inactive, NS3 helicase cf inactive and DNA FID counter inactive.
`O=C(Nc1nc(-c2cccc3ccccc23)cs1)c1cnccn1` gave EBNA-1 inhibitor inactive, ALR inh inactive, core dimer inh inactive, M18AAP inhibitor inactive, NS3 helicase inh inactive and ZTA counter inactive.
O=c1cc(CO)oc(CN2CCN(c3ccccc3F)CC2)c1O was read as EBNA-1 inhibitor inactive, ALR inh inactive, core dimer inh inactive, M18AAP inhibitor inactive, NS3 helicase inh inactive and ZTA counter inactive.
Cc1sc(-n2c(C)cc(/C=C3\SC(=S)NC3=O)c2C)c(C#N)c1C was read as EBNA-1 inhibitor inactive, ALR inh inactive, core dimer inh inactive, M18AAP inhibitor inactive, NS3 helicase inh inactive and ZTA counter inactive.
For Cc1cc(F)ccc1S(=O)(=O)Nc1ncnc2sc3c(c12)CCC3 the results were EBNA-1 inhibitor inactive, ALR inh inactive, core dimer inh inactive, M18AAP inhibitor inactive, NS3 helicase inh 39, ZTA counter inactive, NS3 helicase cf inactive and DNA FID counter inactive.
`O=C1OC(c2ccc(F)cc2)=C/C1=C\c1ccc([N+](=O)[O-])o1` gave EBNA-1 inhibitor inactive, ALR inh inactive, core dimer inh inactive, M18AAP inhibitor inactive, NS3 helicase inh 45, ZTA counter inactive, NS3 helicase cf 42 and DNA FID counter inactive.
`C=CCc1cc(/C=C2/NC(=O)NC2=O)cc(OCC)c1O` gave EBNA-1 inhibitor inactive, ALR inh inactive, core dimer inh inactive, M18AAP inhibitor inactive, NS3 helicase inh inactive and ZTA counter inactive.
For CCOC(=O)c1c(C)[nH]c(C(=O)CN(C)CC(=O)Nc2ccccc2Cl)c1C the results were ALR inh inactive and ZTA counter inactive.
Screening O=C(Nc1nnc(SCc2ccc(F)cc2)s1)C1Cc2ccccc2CN1C(=O)c1ccco1 (centres undefined) returned EBNA-1 inhibitor inactive, core dimer inh inactive, M18AAP inhibitor inactive, NS3 helicase inh inactive and ZTA counter inactive.
Cn1c2ccccc2c2cc(/C=N/NC(=O)c3cc(O)ccc3O)ccc21 was read as EBNA-1 inhibitor inactive, ALR inh inactive, core dimer inh inactive, M18AAP inhibitor inactive, NS3 helicase inh 69, ZTA counter inactive, NS3 helicase cf inactive and DNA FID counter inactive.
Screening COc1ccc2ccccc2c1C1CC(=O)N2CN(Cc3ccco3)CSC2=C1C#N (centres undefined) returned EBNA-1 inhibitor inactive, ALR inh inactive, core dimer inh inactive, M18AAP inhibitor inactive, NS3 helicase inh 47, ZTA counter inactive, NS3 helicase cf 46 and DNA FID counter inactive.
Screening CC(Oc1ccc(Cl)cc1Cl)C(=O)NCCC1=CCCCC1 (centres undefined) returned EBNA-1 inhibitor inactive, ALR inh inactive, core dimer inh inactive, M18AAP inhibitor inactive, NS3 helicase inh inactive and ZTA counter inactive.
